Results taken from ChEMBL document CHEMBL1649531, “In vitro activity of garenoxacin against Streptococcus pneumoniae mutants with characterized resistance mechanisms” (2009).
In brackets after ≈: the same amount, converted by molar mass.

Legend:
Type in all cases: functional
Streptococcus pneumoniae [1] = test: Antibacterial activity against Streptococcus pneumoniae W001 harboring wild-type parC and gyrA genes assessed as mutation prevention concentration after 48 hrs
How it was run: (§1)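 A 200 μl culture at 10 log10 CFU/ml was spread on Mueller-Hinton II agar with 5% sheep blood containing drug at a range of concentrations, then incubated at 37°C in 5% CO2. MPC was taken as the lowest concentration preventing colony formation after 48 h. Determinations were done in duplicate.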

Streptococcus pneumoniae [2] = test: Antibacterial activity against Streptococcus pneumoniae S002 harboring parC Ser79Phe mutant and wild-type gyrA genes assessed as mutation prevention concentration after 48 hrs; how it was run: as §1
Streptococcus pneumoniae [3] = test: Antibacterial activity against Streptococcus pneumoniae W002 harboring wild-type parC and gyrA genes assessed as mutation prevention concentration after 48 hrs; how it was run: as §1
Streptococcus pneumoniae [4] = test: Antibacterial activity against Streptococcus pneumoniae W002 harboring wild-type parC and gyrA genes
Streptococcus pneumoniae [5] = test: Antibacterial activity against Streptococcus pneumoniae S003 harboring wild-type parC and gyrA Ser81Phe mutant genes assessed as mutation prevention concentration after 48 hrs; how it was run: as §1
Streptococcus pneumoniae [6] = test: Antibacterial activity against Streptococcus pneumoniae D002 harboring parC Ser79Phe and gyrA Ser81Phe mutant genes
Streptococcus pneumoniae [7] = test: Antibacterial activity against Streptococcus pneumoniae S004 harboring wild-type parC and gyrA Gly85Asn mutant genes assessed as mutation prevention concentration after 48 hrs; how it was run: as §1
Streptococcus pneumoniae [8] = test: Antibacterial activity against Streptococcus pneumoniae S001 harboring parC Asp83Asn mutant and wild-type gyrA genes assessed as mutation prevention concentration after 48 hrs; how it was run: as §1
Streptococcus pneumoniae [9] = test: Antibacterial activity against Streptococcus pneumoniae D001 harboring parC Ser79Phe and gyrA Gly85Lys mutant genes assessed as mutation prevention concentration after 48 hrs; how it was run: as §1
Streptococcus pneumoniae [10] = test: Antibacterial activity against Streptococcus pneumoniae D002 harboring parC Ser79Phe and gyrA Ser81Phe mutant genes assessed as mutation prevention concentration after 48 hrs; how it was run: as §1
Streptococcus pneumoniae [11] = test: Antibacterial activity against Streptococcus pneumoniae D001 harboring parC Ser79Phe and gyrA Gly85Lys mutant genes
Streptococcus pneumoniae [12] = test: Antibacterial activity against Streptococcus pneumoniae S004 assessed as resistant isolates with ParC83 mutation in quinolone resistance-determining regions
How it was run: (§2)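 Up to eight colonies per plate were grown individually, and genomic DNA was screened for ParC Ser79/Asp83 and GyrA Ser81/Gly85 changes by PCR-melting curve analysis with labelled hybridization probes. Sequences were confirmed by direct sequencing.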

Streptococcus pneumoniae [13] = test: Antibacterial activity against Streptococcus pneumoniae D001 assessed as resistant isolates with GyrA81 mutation in quinolone resistance-determining regions; how it was run: as §2
Streptococcus pneumoniae [14] = test: Antibacterial activity against Streptococcus pneumoniae S004 assessed as resistant isolates with GyrA85 mutation in quinolone resistance-determining regions; how it was run: as §2
Streptococcus pneumoniae [15] = test: Antibacterial activity against Streptococcus pneumoniae S004 assessed as resistant isolates with ParC79 mutation in quinolone resistance-determining regions; how it was run: as §2
Streptococcus pneumoniae [16] = test: Antibacterial activity against Streptococcus pneumoniae S002
Streptococcus pneumoniae [17] = test: Antibacterial activity against Streptococcus pneumoniae W001 harboring wild-type parC and gyrA genes
Streptococcus pneumoniae [18] = test: Antibacterial activity against Streptococcus pneumoniae S001 harboring parC Asp83Asn mutant and wild-type gyrA genes
Streptococcus pneumoniae [19] = test: Antibacterial activity against Streptococcus pneumoniae W001 assessed as resistant isolates with GyrA81 mutation in quinolone resistance-determining regions; how it was run: as §2
Streptococcus pneumoniae [20] = test: Antibacterial activity against Streptococcus pneumoniae W002 assessed as resistant isolates with ParC79 mutation in quinolone resistance-determining regions; how it was run: as §2
Streptococcus pneumoniae [21] = test: Antibacterial activity against Streptococcus pneumoniae S003 assessed as resistant isolates with ParC83 mutation in quinolone resistance-determining regions; how it was run: as §2
Streptococcus pneumoniae [22] = test: Antibacterial activity against Streptococcus pneumoniae S003 harboring wild-type parC and gyrA Ser81Phe mutant genes
Streptococcus pneumoniae [23] = test: Antibacterial activity against Streptococcus pneumoniae D002 assessed as resistant isolates with GyrA85 mutation in quinolone resistance-determining regions; how it was run: as §2
Streptococcus pneumoniae [24] = test: Antibacterial activity against Streptococcus pneumoniae W001 assessed as resistant isolates with ParC83 mutation in quinolone resistance-determining regions; how it was run: as §2
Streptococcus pneumoniae [25] = test: Antibacterial activity against Streptococcus pneumoniae D002
Streptococcus pneumoniae [26] = test: Antibacterial activity against Streptococcus pneumoniae W002 assessed as resistant isolates with ParC83 mutation in quinolone resistance-determining regions; how it was run: as §2
Streptococcus pneumoniae [27] = test: Antibacterial activity against Streptococcus pneumoniae S002 harboring parC Ser79Phe mutant and wild-type gyrA genes
Streptococcus pneumoniae [28] = test: Antibacterial activity against Streptococcus pneumoniae W002
Streptococcus pneumoniae [29] = test: Antibacterial activity against Streptococcus pneumoniae S001
Streptococcus pneumoniae [30] = test: Antibacterial activity against Streptococcus pneumoniae S003
Streptococcus pneumoniae [31] = test: Antibacterial activity against Streptococcus pneumoniae W001
Streptococcus pneumoniae [32] = test: Antibacterial activity against Streptococcus pneumoniae S004
Streptococcus pneumoniae [33] = test: Antibacterial activity against Streptococcus pneumoniae S003 assessed as resistant isolates with GyrA85 mutation in quinolone resistance-determining regions; how it was run: as §2
Streptococcus pneumoniae [34] = test: Antibacterial activity against Streptococcus pneumoniae W001 assessed as resistant isolates with GyrA85 mutation in quinolone resistance-determining regions; how it was run: as §2
Streptococcus pneumoniae [35] = test: Antibacterial activity against Streptococcus pneumoniae S001 assessed as resistant isolates with GyrA81 mutation in quinolone resistance-determining regions; how it was run: as §2
Streptococcus pneumoniae [36] = test: Antibacterial activity against Streptococcus pneumoniae D002 assessed as resistant isolates with ParC83 mutation in quinolone resistance-determining regions; how it was run: as §2
Streptococcus pneumoniae [37] = test: Antibacterial activity against Streptococcus pneumoniae S002 assessed as resistant isolates with GyrA81 mutation in quinolone resistance-determining regions; how it was run: as §2
Streptococcus pneumoniae [38] = test: Antibacterial activity against Streptococcus pneumoniae D001
Streptococcus pneumoniae [39] = test: Antibacterial activity against Streptococcus pneumoniae S004 harboring wild-type parC and gyrA Gly85Asn mutant genes
Streptococcus pneumoniae [40] = test: Antibacterial activity against Streptococcus pneumoniae W002 assessed as resistant isolates with GyrA81 mutation in quinolone resistance-determining regions; how it was run: as §2
Streptococcus pneumoniae [41] = test: Antibacterial activity against Streptococcus pneumoniae S003 assessed as resistant isolates with ParC79 mutation in quinolone resistance-determining regions; how it was run: as §2
Streptococcus pneumoniae [42] = test: Antibacterial activity against Streptococcus pneumoniae W002 assessed as resistant isolates with GyrA85 mutation in quinolone resistance-determining regions; how it was run: as §2
Streptococcus pneumoniae [43] = test: Antibacterial activity against Streptococcus pneumoniae S002 assessed as resistant isolates with GyrA85 mutation in quinolone resistance-determining regions; how it was run: as §2
Streptococcus pneumoniae [44] = test: Antibacterial activity against Streptococcus pneumoniae S001 assessed as resistant isolates with ParC79 mutation in quinolone resistance-determining regions; how it was run: as §2
Streptococcus pneumoniae [45] = test: Antibacterial activity against Streptococcus pneumoniae S002 assessed as resistant isolates with ParC83 mutation in quinolone resistance-determining regions; how it was run: as §2
Streptococcus pneumoniae [46] = test: Antibacterial activity against Streptococcus pneumoniae S001 assessed as resistant isolates with GyrA85 mutation in quinolone resistance-determining regions; how it was run: as §2
Streptococcus pneumoniae [47] = test: Antibacterial activity against Streptococcus pneumoniae W001 assessed as resistant isolates with ParC79 mutation in quinolone resistance-determining regions; how it was run: as §2

O=C(O)c1cn(C2CC2)c2cc(N3CCNCC3)c(F)cc2c1=O [CIPROFLOXACIN]
Activity (Streptococcus pneumoniae [1]): 8 µg/mL
Activity (Streptococcus pneumoniae [2]): 128 µg/mL
Activity (Streptococcus pneumoniae [3]): 8 µg/mL
MIC (Streptococcus pneumoniae [4]): 0.25 µg/mL (≈ 0.754 µM)
Activity (Streptococcus pneumoniae [5]): 64 µg/mL
MIC (Streptococcus pneumoniae [6]): 8 µg/mL (≈ 24.1 µM)
Activity (Streptococcus pneumoniae [7]): 64 µg/mL
Activity (Streptococcus pneumoniae [8]): 128 µg/mL
Activity (Streptococcus pneumoniae [9]): 256 µg/mL
Activity (Streptococcus pneumoniae [10]): 256 µg/mL
MIC (Streptococcus pneumoniae [11]): 32 µg/mL (≈ 96.6 µM)

C[C@H]1NCc2cc(-c3ccc4c(=O)c(C(=O)O)cn(C5CC5)c4c3OC(F)F)ccc21 [GARENOXACIN]
Activity (Streptococcus pneumoniae [12]): 0%
Activity (Streptococcus pneumoniae [1]): 0.12 µg/mL
Activity (Streptococcus pneumoniae [13]): 70%
Activity (Streptococcus pneumoniae [14]): 0%
Activity (Streptococcus pneumoniae [2]): 1 µg/mL
Activity (Streptococcus pneumoniae [15]): 56%
MIC (Streptococcus pneumoniae [16]): 0.06 µg/mL (≈ 0.141 µM)
MIC (Streptococcus pneumoniae [17]): 0.015 µg/mL (≈ 0.0352 µM)
MIC (Streptococcus pneumoniae [18]): 0.03 µg/mL (≈ 0.0704 µM)
Activity (Streptococcus pneumoniae [19]): 50%
Activity (Streptococcus pneumoniae [3]): 0.12 µg/mL
Activity (Streptococcus pneumoniae [20]): 0%
Activity (Streptococcus pneumoniae [21]): 0%
MIC (Streptococcus pneumoniae [22]): 0.06 µg/mL (≈ 0.141 µM)
Activity (Streptococcus pneumoniae [23]): 50%
Activity (Streptococcus pneumoniae [24]): 0%
MIC (Streptococcus pneumoniae [25]): 0.5 µg/mL (≈ 1.17 µM)
MIC (Streptococcus pneumoniae [4]): 0.015 µg/mL (≈ 0.0352 µM)
Activity (Streptococcus pneumoniae [26]): 0%
MIC (Streptococcus pneumoniae [27]): 0.06 µg/mL (≈ 0.141 µM)
MIC (Streptococcus pneumoniae [28]): 0.015 µg/mL (≈ 0.0352 µM)
Activity (Streptococcus pneumoniae [5]): 2 µg/mL
MIC (Streptococcus pneumoniae [29]): 0.03 µg/mL (≈ 0.0704 µM)
MIC (Streptococcus pneumoniae [30]): 0.06 µg/mL (≈ 0.141 µM)
MIC (Streptococcus pneumoniae [31]): 0.015 µg/mL (≈ 0.0352 µM)
MIC (Streptococcus pneumoniae [6]): 0.5 µg/mL (≈ 1.17 µM)
MIC (Streptococcus pneumoniae [32]): 0.06 µg/mL (≈ 0.141 µM)
Activity (Streptococcus pneumoniae [33]): 0%
Activity (Streptococcus pneumoniae [34]): 12%
Activity (Streptococcus pneumoniae [35]): 77%
Activity (Streptococcus pneumoniae [7]): 2 µg/mL
Activity (Streptococcus pneumoniae [8]): 1 µg/mL
Activity (Streptococcus pneumoniae [36]): 21%
Activity (Streptococcus pneumoniae [37]): 48%
Activity (Streptococcus pneumoniae [9]): 4 µg/mL
MIC (Streptococcus pneumoniae [38]): 0.25 µg/mL (≈ 0.586 µM)
Activity (Streptococcus pneumoniae [10]): 4 µg/mL
MIC (Streptococcus pneumoniae [39]): 0.06 µg/mL (≈ 0.141 µM)
MIC (Streptococcus pneumoniae [11]): 0.25 µg/mL (≈ 0.586 µM)
Activity (Streptococcus pneumoniae [40]): 67%
Activity (Streptococcus pneumoniae [41]): 65%
Activity (Streptococcus pneumoniae [42]): 0%
Activity (Streptococcus pneumoniae [43]): 9%
Activity (Streptococcus pneumoniae [44]): 0%
Activity (Streptococcus pneumoniae [45]): 0%
Activity (Streptococcus pneumoniae [46]): 0%
Activity (Streptococcus pneumoniae [47]): 0%

COc1c(N2CCNC(C)C2)c(F)cc2c(=O)c(C(=O)O)cn(C3CC3)c12 (centres undefined) [GATIFLOXACIN]
Activity (Streptococcus pneumoniae [1]): 0.5 µg/mL
Activity (Streptococcus pneumoniae [2]): 4 µg/mL
MIC (Streptococcus pneumoniae [17]): 0.12 µg/mL (≈ 0.32 µM)
MIC (Streptococcus pneumoniae [18]): 0.25 µg/mL (≈ 0.666 µM)
Activity (Streptococcus pneumoniae [3]): 0.5 µg/mL
MIC (Streptococcus pneumoniae [22]): 0.12 µg/mL (≈ 0.32 µM)
MIC (Streptococcus pneumoniae [4]): 0.12 µg/mL (≈ 0.32 µM)
MIC (Streptococcus pneumoniae [27]): 0.12 µg/mL (≈ 0.32 µM)
Activity (Streptococcus pneumoniae [5]): 8 µg/mL
MIC (Streptococcus pneumoniae [6]): 8 µg/mL (≈ 21.3 µM)
Activity (Streptococcus pneumoniae [7]): 8 µg/mL
Activity (Streptococcus pneumoniae [8]): 4 µg/mL
Activity (Streptococcus pneumoniae [9]): 16 µg/mL
Activity (Streptococcus pneumoniae [10]): 16 µg/mL
MIC (Streptococcus pneumoniae [39]): 0.25 µg/mL (≈ 0.666 µM)
MIC (Streptococcus pneumoniae [11]): 4 µg/mL (≈ 10.7 µM)

C[C@H]1COc2c(N3CCN(C)CC3)c(F)cc3c(=O)c(C(=O)O)cn1c23.C[C@H]1COc2c(N3CCN(C)CC3)c(F)cc3c(=O)c(C(=O)O)cn1c23.O [LEVOFLOXACIN]
Activity (Streptococcus pneumoniae [1]): 2 µg/mL
Activity (Streptococcus pneumoniae [2]): 16 µg/mL
Activity (Streptococcus pneumoniae [3]): 2 µg/mL
Activity (Streptococcus pneumoniae [5]): 32 µg/mL
Activity (Streptococcus pneumoniae [7]): 32 µg/mL
Activity (Streptococcus pneumoniae [8]): 16 µg/mL
Activity (Streptococcus pneumoniae [9]): 128 µg/mL
Activity (Streptococcus pneumoniae [10]): 128 µg/mL

COc1c(N2C[C@@H]3CCCN[C@@H]3C2)c(F)cc2c(=O)c(C(=O)O)cn(C3CC3)c12 [MOXIFLOXACIN]
Activity (Streptococcus pneumoniae [1]): 0.5 µg/mL
MIC (Streptococcus pneumoniae [17]): 0.06 µg/mL (≈ 0.149 µM)
Activity (Streptococcus pneumoniae [3]): 0.5 µg/mL
MIC (Streptococcus pneumoniae [22]): 0.06 µg/mL (≈ 0.149 µM)
MIC (Streptococcus pneumoniae [4]): 0.06 µg/mL (≈ 0.149 µM)
Activity (Streptococcus pneumoniae [5]): 4 µg/mL
MIC (Streptococcus pneumoniae [6]): 4 µg/mL (≈ 9.96 µM)
Activity (Streptococcus pneumoniae [7]): 4 µg/mL
Activity (Streptococcus pneumoniae [9]): 16 µg/mL
Activity (Streptococcus pneumoniae [10]): 16 µg/mL
MIC (Streptococcus pneumoniae [39]): 0.12 µg/mL (≈ 0.299 µM)
MIC (Streptococcus pneumoniae [11]): 4 µg/mL (≈ 9.96 µM)
